pKi: −log10 of the molar value. Activity calls are given as the source filed them.
Experiments:
[1] = system: Mus musculus; experiment: Anticonvulsant activity in CF1 albino mouse assessed as protection against subcutaneous pentetrazole-induced seizure at 100 mg/kg, ip after 0.5 hrs; assay type: functional, organism-based
Outline: (§1)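 Male CF-1 mice, ip in 0.5% methylcellulose; pentetrazole at CD97 (85 mg/kg) injected subcutaneously in a loose fold of neck skin. Observed 30 min; absence of even a threshold seizure (single clonic spasm lasting at least 5 s) counted as protection. Scored protected/tested, or ED50.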

[2] = system: Mus musculus; experiment: Neurotoxicity in CF1 albino mouse at 30 mg/kg, ip after 4 hrs by rotarod test; assay type: toxicity, organism-based; conditions: in vivo
Outline: (§2)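 Rotarod neurotoxicity in male albino CF-1 mice dosed ip with compound suspended in 0.5% methylcellulose. Animal placed on a 1 inch diameter knurled plastic rod rotating at 6 rpm. Neurotoxicity scored when the animal falls off three times within 1 min. Readout is number of animals toxic/number tested at the stated time after dosing. TD50 with 95% confidence interval from the quantitative study.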

[3] = system: Mus musculus; experiment: Anticonvulsant activity in CF1 albino mouse assessed as protection against maximal electroshock-induced seizure at 100 mg/kg, ip after 4 hrs; assay type: functional, organism-based
Outline: (§3)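 Male CF-1 mice dosed ip as suspension in 0.5% methylcellulose. Corneal electrodes deliver 60 Hz alternating current, 50 mA for […], after a drop of 0.5% tetracaine HCl in 0.9% NaCl per eye. Protection means abolition of hindlimb tonic extension; scored as protected/tested, or ED50 with 95% confidence interval.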

[4] = system: Mus musculus; experiment: Anticonvulsant activity in CF1 albino mouse assessed as protection against subcutaneous pentetrazole-induced seizure at 30 mg/kg, ip after 0.5 hrs; assay type: functional, organism-based; outline: as §1
[5] = system: Mus musculus; experiment: Anticonvulsant activity in CF1 albino mouse assessed as protection against subcutaneous pentetrazole-induced seizure at 100 mg/kg, ip after 4 hrs; assay type: functional, organism-based; outline: as §1
[6] = system: Mus musculus; experiment: Neurotoxicity in CF1 albino mouse at 300 mg/kg, ip after 4 hrs by rotarod test; assay type: toxicity, organism-based; conditions: in vivo; outline: as §2
[7] = system: Mus musculus; experiment: Anticonvulsant activity in CF1 albino mouse assessed as protection against maximal electroshock-induced seizure at 300 mg/kg, ip after 0.5 hrs; assay type: functional, organism-based; outline: as §3
[8] = system: Mus musculus; experiment: Anticonvulsant activity in CF1 albino mouse assessed as protection against maximal electroshock-induced seizure at 30 mg/kg, ip after 4 hrs; assay type: functional, organism-based; outline: as §3
[9] = system: Mus musculus; experiment: Neurotoxicity in CF1 albino mouse at 100 mg/kg, ip after 4 hrs by rotarod test; assay type: toxicity, organism-based; conditions: in vivo; outline: as §2
[10] = system: Mus musculus; experiment: Neurotoxicity in CF1 albino mouse assessed as unable to grasp rotarod, death and diarrhea at 300 mg/kg, ip after 0.5 hrs by rotarod test; assay type: toxicity, organism-based; conditions: in vivo
Outline: (§4)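 Male albino CF-1 mice dosed ip with compound suspended in 0.5% methylcellulose, then placed on a 1-inch knurled plastic rod turning at 6 rpm. A fall three times within 1 min counted as neurotoxicity. Observations were made at 0.5 h and 4 h after dosing. Result given as animals showing toxicity per animals tested, with the kind of toxicity recorded.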

[11] = system: Mus musculus; experiment: Neurotoxicity in CF1 albino mouse at 30 mg/kg, ip after 0.5 hrs by rotarod test; assay type: toxicity, organism-based; conditions: in vivo; outline: as §2
[12] = system: Mus musculus; experiment: Anticonvulsant activity in CF1 albino mouse assessed as protection against subcutaneous pentetrazole-induced seizure at 30 mg/kg, ip after 4 hrs; assay type: functional, organism-based; outline: as §1
[13] = biological target: Histamine H3 receptor (Homo sapiens, UniProt Q9Y5N1); experiment: Displacement of [3H]-Nalpha-methylhistamine from human recombinant histamine H3 receptor expressed in HEK293 cells after 90 mins; assay type: cell-based
Histamine H3 receptor, sequence (Q9Y5N1 whole entry): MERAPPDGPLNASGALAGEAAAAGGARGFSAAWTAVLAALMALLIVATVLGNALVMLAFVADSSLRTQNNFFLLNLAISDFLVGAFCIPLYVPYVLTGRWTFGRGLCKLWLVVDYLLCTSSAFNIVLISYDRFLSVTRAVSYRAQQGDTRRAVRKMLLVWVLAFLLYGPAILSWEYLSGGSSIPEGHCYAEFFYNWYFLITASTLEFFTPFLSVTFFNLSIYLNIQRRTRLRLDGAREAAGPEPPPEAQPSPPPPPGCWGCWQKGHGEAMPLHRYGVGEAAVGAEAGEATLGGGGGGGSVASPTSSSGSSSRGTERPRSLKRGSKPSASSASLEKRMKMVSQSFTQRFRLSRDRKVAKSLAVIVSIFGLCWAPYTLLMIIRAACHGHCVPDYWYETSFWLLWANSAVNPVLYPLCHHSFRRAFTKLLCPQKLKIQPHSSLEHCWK

[14] = system: Mus musculus; experiment: Anticonvulsant activity in CF1 albino mouse assessed as protection against maximal electroshock-induced seizure at 100 mg/kg, ip after 0.5 hrs; assay type: functional, organism-based; outline: as §3
[15] = system: Mus musculus; experiment: Anticonvulsant activity in CF1 albino mouse assessed as protection against maximal electroshock-induced seizure at 30 mg/kg, ip after 0.5 hrs; assay type: functional, organism-based; outline: as §3
[16] = system: Mus musculus; experiment: Neurotoxicity in CF1 albino mouse assessed as unable to grasp rotarod and death at 100 mg/kg, ip after 0.5 hrs by rotarod test; assay type: toxicity, organism-based; conditions: in vivo; outline: as §4
[17] = system: Mus musculus; experiment: Anticonvulsant activity in CF1 albino mouse assessed as protection against maximal electroshock-induced seizure at 10 mg/kg, ip after 0.5 hrs; assay type: functional, organism-based; outline: as §3
[18] = system: Mus musculus; experiment: Neurotoxicity in CF1 albino mouse at 3 mg/kg, ip after 0.5 hrs by rotarod test; assay type: toxicity, organism-based; conditions: in vivo; outline: as §2
[19] = system: Rattus norvegicus; experiment: Neurotoxicity in Sprague-Dawley rat at 30 mg/kg, po by rotarod test; assay type: toxicity, organism-based; conditions: in vivo
Outline: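 Oral dosing in male Sprague–Dawley rats, compound as a suspension in 0.5% methylcellulose. Rotarod neurotoxicity on a 1 inch knurled rod turning at 6 rpm, with three falls in 1 min scored as toxic. Reported as toxic/tested.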

[20] = system: Mus musculus; experiment: Neurotoxicity in CF1 albino mouse assessed as death at 300 mg/kg, ip after 0.5 hrs by rotarod test; assay type: toxicity, organism-based; conditions: in vivo; outline: as §4
[21] = system: Mus musculus; experiment: Neurotoxicity in CF1 albino mouse at 10 mg/kg, ip after 0.5 hrs by rotarod test; assay type: toxicity, organism-based; conditions: in vivo
Outline: (§5)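 Rotarod neurotoxicity in male CF-1 mice dosed ip as 0.5% methylcellulose suspension: mouse placed on 1 inch knurled rod rotating at 6 rpm; toxicity when the animal falls off three times within 1 min, with other signs noted. Scored as toxic/tested at 0.5 h and 4 h.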

[22] = system: Mus musculus; experiment: Neurotoxicity in CF1 albino mouse assessed as unable to grasp rotarod, diarrhea and clonic seizure at 100 mg/kg, ip after 0.5 hrs by rotarod test; assay type: toxicity, organism-based; conditions: in vivo; outline: as §5
[23] = system: Mus musculus; experiment: Anticonvulsant activity in CF1 albino mouse assessed as protection against maximal electroshock-induced seizure at 3 mg/kg, ip after 0.5 hrs; assay type: functional, organism-based; outline: as §3
[24] = system: Rattus norvegicus; experiment: Anticonvulsant activity in Sprague-Dawley rat assessed as protection against maximal electroshock-induced seizure at 30 mg/kg, po; assay type: functional

Structure (SMILES) | Activity [1] | Activity [2] | Activity [3] | Activity [4] | Activity [5] | Activity [6] | Activity [8] | Activity [9] | Activity [11] | Activity [12] | pKi [13] | Activity [14] | Activity [15] | other results
CC1CCN(CCCCCCCOc2cccc(Cl)c2)CC1.O=C(O)C(=O)O | inactive | Non-toxic | Active | inactive | inactive | Non-toxic | inactive | Non-toxic | Non-toxic | inactive | 6.09 | inactive | inactive | Activity [7]: Active; Activity [10]: Toxic; Activity [16]: Toxic
CC1CCN(CCCCCCCOc2ccc(Cl)cc2)CC1.O=C(O)C(=O)O | inactive | Non-toxic | Active | inactive | inactive | Non-toxic | inactive | Non-toxic | Non-toxic | inactive | 6.33 | Active | Active | Activity [17]: inactive; Activity [18]: Non-toxic; Activity [19]: Non-toxic; Activity [20]: Toxic; Activity [21]: Non-toxic; Activity [22]: Toxic; Activity [23]: inactive; Activity [24]: inactive
